pIC50: −log10 of the molar value.
Assays:
[1] = system: SK-N-SH; experiment: Cytotoxicity against human SK-N-SH cells after 5 days by methylene blue staining assay; assay type: functional, cell-based; conditions: 120 h
How it was run: (§1)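 Cells exposed in triplicate to vehicle or increasing compound concentrations; survival read 5 days post-exposure. Cell mass quantified by methylene blue staining, dye solubilized in 0.1N HCl, absorbance at 610nm. Mean and standard deviation; significance vs media control by Dunnett's multiple comparisons test. IC50 derived from dose-response data.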

[2] = Cytotoxicity against human U87MG cells after 5 days by methylene blue staining assay; assay type: functional, cell-based, U-87MG ATCC; conditions: U-87 MG, 120 h; how it was run: as §1
[3] = system: SK-N-FI; experiment: Cytotoxicity against human SK-N-FI cells after 5 days by methylene blue staining assay; assay type: functional, cell-based; conditions: 120 h; how it was run: as §1
[4] = Cytotoxicity against human CD34-positive blood stem/progenitor cells at 0.3 to 30 uM after 10 to 14 days by inverted light microscopic analysis; assay type: cell-based
How it was run: (§2)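 Human CD34+ progenitor cells isolated from umbilical cord blood, treated in triplicate at 0.3, 3.0 and 30 µM in colony-forming unit assays. Progenitor cell (colony) frequency determined after 14 days; compared against control.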

[5] = Cytotoxicity against human CD34-positive blood stem/progenitor cells at 30 uM after 10 to 14 days by inverted light microscopic analysis relative to control; assay type: cell-based; how it was run: as §2
[6] = Cytotoxicity against p53-knockdown human U87MG cells after 5 days by methylene blue staining assay; assay type: functional, cell-based, U-87MG ATCC; conditions: U-87 MG, 120 h; how it was run: as §1
[7] = Cytotoxicity against human U87MG cells expressing sh-GFP after 5 days by methylene blue staining assay; assay type: functional, cell-based, U-87MG ATCC; conditions: U-87 MG, 120 h; how it was run: as §1

COc1cc(OC)c(C(C#CCCc2ccc(O[Si](C)(C)C(C)(C)C)cc2)CC(=O)c2ccc(O[Si](C)(C)C(C)(C)C)cc2)c(OC)c1 (centres undefined)
pIC50 [1]: 4.31
pIC50 [2]: 4.72
pIC50 [3]: < 4.00

COc1cc(OC)c(C(C#CCCc2ccc(O[Si](C)(C)C(C)(C)C)cc2)CC(=O)c2ccc(OC(C)=O)cc2)c(OC)c1 (centres undefined)
pIC50 [1]: 4.93
Activity [4]: Non-toxic
pIC50 [2]: 5.10
pIC50 [3]: 4.66
Activity [5]: 20%
pIC50 [6]: 5.15
pIC50 [7]: 5.16

COc1cc(OC)c(C(C#CCCc2ccc(O[Si](C)(C)C(C)(C)C)cc2)CC(=O)c2ccc(O)cc2)c(OC)c1 (centres undefined)
pIC50 [1]: 4.74
Activity [4]: Non-toxic
pIC50 [2]: 5.12
pIC50 [3]: 4.51
pIC50 [6]: 5.15
pIC50 [7]: 5.15

COc1cc(/C=C/C(=O)CC(=O)/C=C/c2ccc(O)c(OC)c2)ccc1O [CURCUMIN]
pIC50 [1]: 5.19
pIC50 [2]: 5.09
pIC50 [3]: 4.95

Reference: ChEMBL document CHEMBL3091326, “Design, synthesis, and evaluation of curcumin-derived arylheptanoids for glioblastoma and neuroblastoma cytotoxicity” (Bioorg Med Chem Lett, 2013)
